Consider one substance from article PMC5759846 (Infection and Drug Resistance, 2018).

Data set [1] in a line: Serum teicoplanin trough concentration. Format: in vivo, Chinese patients. The conditions noted are these: day 4. The procedure, abridged: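 Day-4 serum (2–3 mL, additive-free tubes, spun 3,500 rpm 10 min) drawn 30 min before maintenance dose; trough measured by HPLC. Cure or failure judged days 5–7 after last dose from symptoms, laboratory and bacteriological findings. Target 15–30 mg/L; mean ± SD.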

The conditions of data set [2]: introduction; ref [15]–[17]; cited from earlier work.
The conditions of data set [3]: introduction; ref [15]–[17]; cited from earlier work. The source holds these as a separate data set.
The mark [4] stands for this setting: Group B, n=30, loading 400 mg q12h x3, maintenance 400 mg/day.
The mark [5] stands for this setting: Group C, n=17, loading 400 mg q12h x2, maintenance 200 mg/day.
The mark [6] stands for this setting: Group D, n=30, loading 400 mg q12h x1-3, maintenance 200 mg/day.

Consider teicoplanin, for which the “Mean teicoplanin Cmin for a failure” value in data set [1] (38 patients with failed response, all groups, mean ± SD, SD) came to 10010 ± 2370 ng/mL. For the same substance, in data set [1] (75 patients with clinical cure, all groups, mean ± SD, SD), the “Mean teicoplanin Cmin for a successful response” value came to 18920 ± 5120 ng/mL. Besides, the “Proportion of patients achieving target range Cmin 15–30 mg/L” value in data set [1] (setting [4]) is 66.67%; in data set [1] (setting [5]), 70.59%; in data set [1] (setting [6]), 23.33%. Also, the “Proportion of patients with Cmin 10–30 mg/L” value stood at 86.67% in data set [1] (setting [4]), 88.23% in data set [1] (setting [5]) and 70% in data set [1] (setting [6]). Besides, the elimination half-life in data set [2] is 30 to 180 h. Further, the plasma protein-binding rate entry in data set [3] is listed as “over 90%”.
